ChEMBL document CHEMBL5390275, “Molecular Graph-Based Deep Learning Algorithm Facilitates an Imaging-Based Strategy for Rapid Discovery of Small Molecules Modulating Biomolecular Condensates” (J Med Chem, 2023)
The source made the active and inactive calls. The rule behind the calls is not given here.

What was measured:
[1] = test system: U2OS; test: Inhibition of doxycycline induced TDP-43 2KQ mutant anisosomes formation in human U2OS cells expressing TDP-43 2KQ mutant anisosomes at 10 uM incubated for 24 hrs by fluorescence imaging analysis; assay type: cell-based
In short: (§1)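 Stable lentivirally transduced DLD1 (single-cell clones sorted by fluorescence) or U2OS lines expressing inducible TDP-43 anisosomes; plated 4000 cells/well, overnight, then compound 24 h; cells fixed, fluorescent anisosomes imaged on ImageExpress HTai and anisosome number per cell quantified.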

[2] = test system: DLD-1; test: Inhibition of doxycycline induced TDP-43 2KQ mutant anisosomes formation in human DLD-1 cells expressing TDP-43 2KQ mutant anisosomes at 10 uM incubated for 24 hrs by fluorescence imaging analysis; assay type: cell-based; in short: as §1
[3] = molecular target: TAR DNA-binding protein 43 (Homo sapiens) (UniProt Q13148); test: Inhibition of human TDP-43 in human SH-SY5Y cells assessed a splicing changes in normal STMN2 mRNA at 10 uM incubated for 24 hrs by qPCR analysis; assay type: cell-based
In short: (§2)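 SH-SY5Y neuron-like cells (DMEM/F12, 10% FBS) given compound at 10uM final for 24 h; total RNA then harvested and normal and cryptic spliced STMN2 mRNA quantified by real-time PCR.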

[4] = molecular target: Nuclear receptor corepressor 2 (Homo sapiens) (UniProt Q9Y618); test: Inhibition of doxycycline induced NCOR2 anisosomes formation in human U2OS cells expressing ALS-causing NCOR2 anisosomes assessed as change in NCOR2 droplets morphology at 10 uM incubated for 24 hrs by fluorescence imaging analysis; assay type: cell-based
In short: (§3)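 U2OS cells stably expressing inducible TDP-43 K181E or NCOR2 anisosomes, treated with compound for 24 h (10uM, or a concentration series), then fixed and imaged; fraction of demixing cells quantified from fluorescent images.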

[5] = test system: DLD-1; test: Inhibition of sodium arsenite induced stress granule formation in human DLD-1 cells at 10 uM incubated for 24 hrs followed by sodium arsenite stimulation for 1 hr by G3BP1 staining based immunostaining analysis; assay type: functional, cell-based
In short: (§4)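 DLD1 cells on glass-bottom plates treated with compound at 10uM for 24 h, then 250uM sodium arsenite for 1 h; DMSO control. Fixed in 4% PFA 10 min RT, permeabilized, blocked (5% BSA, 0.1% Triton X-100), stained with anti-G3BP1 and anti-NPM1 (1:100, 1 h RT), secondaries 1:1000 30 min, DAPI; spinning-disc confocal max-projection images analysed.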

[6] = test system: TAR DNA-binding protein 43 (Homo sapiens), Q13148 [K181E]; test: Inhibition of doxycycline induced TDP-43 K181E mutant anisosomes formation in human U2OS cells expressing ALS-causing TDP-43 K181E mutant anisosomes assessed as change in TDP-43 droplets morphology at 1 to 10 uM incubated for 24 hrs by fluorescence imaging analysis; assay type: cell-based; details: dose 1-10 µM; in short: as §3
[7] = test system: DLD-1; test: Inhibition of sodium arsenite stimulated human DLD-1 cells assessed as change in nucleolus morphology at 10 uM incubated for 24 hrs followed by sodium arsenite stimulation for 1 hr by NPM1 staining based immunostaining analysis; assay type: functional, cell-based; in short: as §4
[8] = test system: SH-SY5Y; test: Inhibition of TDP-43 2KQ mutant in human SH-SY5Y cells assessed a splicing changes in cryptic STMN2 mRNA at 10 uM incubated for 24 hrs by qPCR analysis; assay type: cell-based; in short: as §2

Sequence of Nuclear receptor corepressor 2 (Homo sapiens) (Q9Y618 whole entry): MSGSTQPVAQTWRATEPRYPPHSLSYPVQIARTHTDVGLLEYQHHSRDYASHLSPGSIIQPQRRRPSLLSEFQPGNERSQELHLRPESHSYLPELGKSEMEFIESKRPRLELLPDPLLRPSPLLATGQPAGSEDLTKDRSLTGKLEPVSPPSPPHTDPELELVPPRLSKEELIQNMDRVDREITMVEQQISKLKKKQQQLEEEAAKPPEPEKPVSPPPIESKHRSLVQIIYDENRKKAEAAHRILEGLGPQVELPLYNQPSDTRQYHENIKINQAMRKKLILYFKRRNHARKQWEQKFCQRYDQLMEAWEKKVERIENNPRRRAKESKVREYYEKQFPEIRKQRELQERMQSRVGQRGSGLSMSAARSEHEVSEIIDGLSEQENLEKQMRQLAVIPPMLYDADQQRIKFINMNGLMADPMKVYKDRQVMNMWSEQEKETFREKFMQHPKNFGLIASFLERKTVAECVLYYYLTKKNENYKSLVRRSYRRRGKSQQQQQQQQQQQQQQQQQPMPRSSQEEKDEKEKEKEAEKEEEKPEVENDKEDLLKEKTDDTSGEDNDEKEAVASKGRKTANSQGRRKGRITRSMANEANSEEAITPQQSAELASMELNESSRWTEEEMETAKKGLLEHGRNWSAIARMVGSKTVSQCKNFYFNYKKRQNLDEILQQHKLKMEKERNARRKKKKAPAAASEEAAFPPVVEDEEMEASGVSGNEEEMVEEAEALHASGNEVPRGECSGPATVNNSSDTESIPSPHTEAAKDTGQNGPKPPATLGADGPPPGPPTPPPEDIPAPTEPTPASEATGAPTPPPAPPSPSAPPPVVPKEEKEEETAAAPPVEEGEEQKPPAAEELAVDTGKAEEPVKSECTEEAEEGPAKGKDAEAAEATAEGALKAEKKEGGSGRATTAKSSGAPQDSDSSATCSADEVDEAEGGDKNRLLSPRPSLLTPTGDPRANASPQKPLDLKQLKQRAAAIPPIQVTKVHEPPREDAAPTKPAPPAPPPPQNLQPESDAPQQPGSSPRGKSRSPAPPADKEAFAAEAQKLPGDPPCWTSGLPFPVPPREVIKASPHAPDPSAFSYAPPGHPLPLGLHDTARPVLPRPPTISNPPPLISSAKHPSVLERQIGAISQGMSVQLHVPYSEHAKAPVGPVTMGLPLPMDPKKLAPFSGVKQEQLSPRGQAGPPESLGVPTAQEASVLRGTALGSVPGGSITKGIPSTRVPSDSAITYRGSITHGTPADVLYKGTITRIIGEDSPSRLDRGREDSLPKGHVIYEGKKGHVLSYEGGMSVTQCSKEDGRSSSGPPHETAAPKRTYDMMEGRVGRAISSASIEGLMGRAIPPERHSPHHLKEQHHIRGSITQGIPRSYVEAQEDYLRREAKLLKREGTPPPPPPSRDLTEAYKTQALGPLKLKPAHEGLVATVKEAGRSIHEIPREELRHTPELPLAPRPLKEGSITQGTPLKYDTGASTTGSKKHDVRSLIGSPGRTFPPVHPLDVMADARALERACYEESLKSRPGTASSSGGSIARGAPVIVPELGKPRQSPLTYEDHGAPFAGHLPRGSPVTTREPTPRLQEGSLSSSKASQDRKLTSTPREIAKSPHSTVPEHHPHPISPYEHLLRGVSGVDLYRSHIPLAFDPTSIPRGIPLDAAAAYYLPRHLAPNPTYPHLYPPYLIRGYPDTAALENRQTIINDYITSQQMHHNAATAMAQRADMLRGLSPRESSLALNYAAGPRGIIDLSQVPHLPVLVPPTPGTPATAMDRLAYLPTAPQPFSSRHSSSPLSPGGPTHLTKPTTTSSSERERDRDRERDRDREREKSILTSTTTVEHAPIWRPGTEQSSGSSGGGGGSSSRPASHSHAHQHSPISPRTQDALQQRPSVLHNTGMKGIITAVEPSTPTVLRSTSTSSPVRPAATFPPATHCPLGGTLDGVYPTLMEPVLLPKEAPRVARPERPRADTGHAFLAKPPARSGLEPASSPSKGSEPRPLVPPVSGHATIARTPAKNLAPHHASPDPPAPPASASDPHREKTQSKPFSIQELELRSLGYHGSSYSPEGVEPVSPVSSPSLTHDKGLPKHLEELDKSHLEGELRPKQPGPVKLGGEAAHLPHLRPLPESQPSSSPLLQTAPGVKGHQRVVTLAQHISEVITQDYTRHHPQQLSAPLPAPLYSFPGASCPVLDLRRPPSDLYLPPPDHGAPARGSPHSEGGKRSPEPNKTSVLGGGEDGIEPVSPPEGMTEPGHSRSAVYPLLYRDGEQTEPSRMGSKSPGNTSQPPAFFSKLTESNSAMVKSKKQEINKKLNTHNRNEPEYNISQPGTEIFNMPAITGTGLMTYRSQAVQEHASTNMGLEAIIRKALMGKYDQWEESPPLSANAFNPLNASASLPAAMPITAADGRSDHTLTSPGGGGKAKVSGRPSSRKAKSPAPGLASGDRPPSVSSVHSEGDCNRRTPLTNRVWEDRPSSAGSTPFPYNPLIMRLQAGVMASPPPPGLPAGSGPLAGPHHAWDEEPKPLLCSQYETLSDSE
Sequence of TAR DNA-binding protein 43 (Homo sapiens) (Q13148 whole entry, canonical isoform): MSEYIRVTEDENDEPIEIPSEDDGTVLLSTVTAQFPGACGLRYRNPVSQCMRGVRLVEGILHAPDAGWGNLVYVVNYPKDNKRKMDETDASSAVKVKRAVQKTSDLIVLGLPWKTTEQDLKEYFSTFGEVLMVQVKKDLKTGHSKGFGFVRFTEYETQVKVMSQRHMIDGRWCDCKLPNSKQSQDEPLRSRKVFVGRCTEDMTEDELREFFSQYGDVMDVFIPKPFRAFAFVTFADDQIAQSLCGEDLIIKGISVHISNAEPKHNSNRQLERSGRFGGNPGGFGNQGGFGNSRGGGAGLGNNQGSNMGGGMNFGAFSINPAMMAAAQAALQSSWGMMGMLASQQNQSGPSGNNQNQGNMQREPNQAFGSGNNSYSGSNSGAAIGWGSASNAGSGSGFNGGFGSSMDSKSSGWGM
Sequence of TAR DNA-binding protein 43 (Homo sapiens), Q13148 [K181E] (Q13148 whole entry K181E): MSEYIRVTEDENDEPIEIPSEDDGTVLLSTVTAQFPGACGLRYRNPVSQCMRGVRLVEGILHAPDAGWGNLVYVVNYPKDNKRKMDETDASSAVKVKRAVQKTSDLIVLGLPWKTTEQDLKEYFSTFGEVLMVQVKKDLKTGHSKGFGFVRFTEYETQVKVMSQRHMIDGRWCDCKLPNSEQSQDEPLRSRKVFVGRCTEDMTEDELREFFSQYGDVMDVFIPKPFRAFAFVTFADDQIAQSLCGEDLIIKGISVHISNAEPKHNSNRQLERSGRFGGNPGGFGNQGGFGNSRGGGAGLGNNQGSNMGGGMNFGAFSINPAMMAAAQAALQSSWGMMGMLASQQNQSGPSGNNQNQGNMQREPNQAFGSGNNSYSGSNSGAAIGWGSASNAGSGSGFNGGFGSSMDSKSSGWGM

Structure (SMILES)	inhibition [1]	inhibition [2]	inhibition [3]	inhibition [4]	inhibition [5]	inhibition [6]	inhibition [7]	inhibition [8]
COc1ccc2[nH]c(=O)c3c(c2c1)OC(C)(C)C=C3	Active	Active	inactive	inactive	inactive	Dose-Dependent Effect		
COc1ccc(NC(=O)Cn2c(SCc3ccc(F)cc3)nc3cccnc32)cc1OC			inactive	Active	inactive	inactive		
C=C1C(=O)O[C@H]2C3=C(C)CCC[C@]3(C)C(=O)C[C@@H]12	Active	Active	inactive	Active	Active	Active	Active	
Cc1ccc(CCNc2ncnc3onc(C)c23)cc1	inactive	inactive	inactive		inactive			Active
COc1ccc(S(=O)(=O)NCC(c2ccco2)S(=O)(=O)c2cccs2)cc1F (centres undefined)			inactive		inactive			
